A selection: hits, their analogues and other compounds. The true share with any hit is near 3.3%.
XiGFP reactiv: X-chromosome reactivation activator. XiGFP mouse fibroblasts, % GFP-positive cells imaging, 3 d; cells co-treated with 5-aza-dC sensitizer; scaled so ellipticine positive control = 100%. activation, % at 7.58 µM. actives 0.055% (n = 360,000). AID 743238;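 active = mean normalized replicate activation at least 10% and every replicate at or above 10%; inconclusive = only one of the two criteria met; inactive = mean below 10% and not all replicates reach 10%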
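Schedule: 3 d treatment, 15 min room-temperature fixation; system: 68-5-11 XiGFP fibroblast line; buffer or medium: DMEM plus 5-aza-dC sensitizer; control set: ellipticine 6 µM positive control; compound: one concentration, pinned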
E-sel inducer: E-selectin induction on HUVECs | AID 686992 | actives 0.37% (n = 260,000) | activation, % at 7.58 µM | HUVEC E-selectin immunofluorescence imaging; normalized: neutral wells 0, TNF-alpha wells 100 | P16581;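 active = mean E-selectin-positive cell signal at least 10% of the positive control, reached in at least 60% of replicates, without over 20% cell loss; inconclusive = no rule given, readout overlaps actives, possibly toxicity-flagged; inactive = the rest, including those meeting only one limit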
Target sequence (P16581 whole entry, looked up): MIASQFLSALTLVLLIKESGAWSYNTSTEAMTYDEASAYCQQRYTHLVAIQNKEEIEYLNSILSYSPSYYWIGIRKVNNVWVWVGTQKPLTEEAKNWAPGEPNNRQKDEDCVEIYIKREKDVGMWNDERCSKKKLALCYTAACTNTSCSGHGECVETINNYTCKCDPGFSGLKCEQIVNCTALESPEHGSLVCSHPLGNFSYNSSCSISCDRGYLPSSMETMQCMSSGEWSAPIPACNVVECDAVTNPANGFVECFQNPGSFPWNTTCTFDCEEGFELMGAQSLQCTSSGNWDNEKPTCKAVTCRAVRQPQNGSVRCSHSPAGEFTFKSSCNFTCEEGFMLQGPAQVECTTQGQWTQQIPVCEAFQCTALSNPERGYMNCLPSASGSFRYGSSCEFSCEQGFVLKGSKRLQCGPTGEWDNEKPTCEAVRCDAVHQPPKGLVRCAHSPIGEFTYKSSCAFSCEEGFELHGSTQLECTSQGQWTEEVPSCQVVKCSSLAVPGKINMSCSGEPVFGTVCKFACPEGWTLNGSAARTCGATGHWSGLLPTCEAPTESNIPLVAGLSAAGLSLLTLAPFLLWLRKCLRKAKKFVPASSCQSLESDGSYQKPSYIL
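System: HUVEC, human umbilical vein endothelial cells; quantity: 3,000 cells/well; buffer or medium: EGM-2 medium, gelatin-coated wells; dosing: single-point compound dose; detection: immunofluorescence imaging; evaluation: % PE-positive cells; benchmarks: TNF-alpha, DMSO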
DENV2 CPE: DENV2-induced cell death inhibition. actives 1.7% (n = 350,000). AID 651640. DENV2-infected cells, cytopathic effect rescue, plate reader. CPE inhibition, % at 9.99 µM; in the data active = CPE inhibition above about 20%, passing the limit was not always enough; inconclusive = no clear call, values can overlap the other calls; tested in BHK-21 cells
PglD inh: inhibitors of Campylobacter jejuni PglD acetyltransferase. inhibition, % at 12.5 µM. actives 0.098% (n = 360,000). purified PglD enzyme, DTNB colorimetric CoA detection. AID 602405; in the data active = inhibition above about 16%, passing the limit was not always enough; inconclusive = no clear call, values can overlap the other calls
C2C12 statin: protects C2C12 myotubes from simvastatin toxicity. ATP luminescence, 48 h; scaled: DMSO 0, geranylgeraniol control 100. rescue of ATP level, % at 7.49 µM. actives 0.78% (n = 330,000). AID 602340;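 active = mean ATP rescue above about 67%, or every replicate alone reaching that limit, limit read from the data, passing the limit was not always enough; inconclusive = no clear call, values can overlap the other calls; inactive = mean under the limit and some replicate under it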;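 note: myotubes were challenged with 10 µM simvastatin during compound exposure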
FGF22 binding: shifts melting point of recombinant human FGF22 | Q9HCT0 | recombinant FGF22 thermal shift, SYPRO orange fluorescence; percent of sucrose octasulfate shift, DMSO zero | actives 1.5% (n = 340,000) | activity (Tm shift, normalised), % at 9.99 µM;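 active = mean Tm shift, scaled 0 neutral to 100 positive control, at about 1.3% or above, every replicate too, limit read from the data; inconclusive = no clear call, values can overlap the other calls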
Of the large screens only hits and unclear results are named; the others gave an inactive call.

COc1ccc(N=Cc2sc(O)c3ccccc23)cc1	C2C12 statin 180.1 (no result: XiGFP reactiv, E-sel inducer, DENV2 CPE, FGF22 binding)
CN(c1ccc(C(=O)NCc2ccco2)cc1)S(C)(=O)=O	C2C12 statin 107.3 (no result: XiGFP reactiv, E-sel inducer, DENV2 CPE, FGF22 binding)
COC(=O)C1=C(C)N=C2SC(C)C(=O)N2C1c1cccs1 (configuration not stated)	C2C12 statin 120.9 (no result: XiGFP reactiv, E-sel inducer, DENV2 CPE, FGF22 binding)
COc1ccc(S(=O)(=O)N(C)C[C@H]2Oc3c(NC(=O)NC(C)C)cccc3C(=O)N([C@H](C)CO)C[C@H]2C)cc1	none (no result: C2C12 statin)
CC(NC(=O)c1ccccc1)C(=O)N/N=C/c1cccc([N+](=O)[O-])c1 (configuration not stated)	FGF22 binding 43.0 (no result: PglD inh, C2C12 statin)
CC(=O)N1CC2(C1)[C@@H](c1ccc(-c3cccc(F)c3)cc1)[C@@H](CO)N2CC1CCOCC1	none (no result: PglD inh, C2C12 statin)
C=CCN1C(=O)C2C(C(=O)NC)C3C=CC2(O3)C1C(=O)NCc1ccc(OC)cc1 (configuration not stated)	C2C12 statin 104.8 (no result: XiGFP reactiv, E-sel inducer, DENV2 CPE, FGF22 binding)
CN(Cc1nc(CCc2ccccc2)no1)Cc1cccs1	XiGFP reactiv 40.4
O=C(/C=C\c1ccco1)c1ccc(NC(=O)c2ccco2)cc1	FGF22 binding 43 (no result: E-sel inducer, PglD inh)
CC(=O)N1CCCCN2[C@H](CO)[C@H](c3ccc(C#Cc4ccccc4F)cc3)[C@@H]2C1	none (no result: C2C12 statin)
CO[C@H]1CN(C)C(=O)c2ccc(NC(=O)c3ccccc3)cc2OC[C@H](C)NC[C@@H]1C	DENV2 CPE 39 (no result: PglD inh, C2C12 statin, FGF22 binding)
Cc1noc(C)c1NC(=O)N(C)C[C@@H]1Oc2cc(C#CCN(C)C)ccc2S(=O)(=O)N([C@@H](C)CO)C[C@H]1C	none
CO[C@@H]1CN(C)C(=O)c2cc(NC(=O)Cc3ccccc3)ccc2OC[C@@H](C)N(CC2CC2)C[C@H]1C	none (no result: FGF22 binding)
O=C(CNC(=O)c1ccccc1Br)N/N=C/c1ccccc1O	FGF22 binding 43 (no result: E-sel inducer, PglD inh, C2C12 statin)
CO[C@@H]1CN(C)C(=O)c2cc(NC(=O)Nc3ccc(Cl)cc3)ccc2OC[C@H](C)N(C(=O)Nc2c(C)noc2C)C[C@@H]1C	none (no result: DENV2 CPE, FGF22 binding)
CCCNC(=O)C[C@@H]1C[C@@H]2c3cc(NS(=O)(=O)c4ccc(OC)cc4)ccc3O[C@@H]2[C@H](CO)O1	none
COc1cccc(-c2cnc3c(c2)C(=O)N([C@H](C)CO)C[C@@H](C)[C@@H](CN(C)CC2CC2)O3)c1	none (no result: DENV2 CPE, PglD inh, FGF22 binding)
COc1ccc(S(=O)(=O)Nc2cccc3c2O[C@H](CN(C)C(=O)Nc2c(C)noc2C)[C@H](C)CN([C@@H](C)CO)C3=O)cc1	E-sel inducer 63
C[C@@H]1CCCCO[C@@H](CN(C)Cc2ccc(Cl)c(Cl)c2)[C@H](C)CN([C@@H](C)CO)C(=O)c2cc(NS(=O)(=O)c3cn(C)cn3)ccc2O1	none (no result: C2C12 statin)
COc1ccccc1-c1cn(CC[C@H]2CC[C@H](NC(=O)C3CCC3)[C@@H](CO)O2)nn1	none
C[C@H](CO)N1C[C@H](C)[C@@H](CN(C)S(=O)(=O)c2ccc(Cl)cc2)Oc2ccc(NC(=O)NC3CCCCC3)cc2C1=O	none
CCN(CC)P(=O)(Nc1ccc(Br)cc1)c1c(C)nn(CCC#N)c1NC(=O)c1ccc(Cl)cc1 (configuration not stated)	E-sel inducer 50.4
O=C(NC[C@H]1[C@H](c2ccccc2)[C@@H](CO)N1C(=O)C1CC1)NC1CCCC1	none
O=C(C[C@H]1CC[C@@H]2[C@H](COC[C@H](O)CN2Cc2ccc(Cl)cc2)O1)NCc1cccc(F)c1	none
COc1ccc(CN2[C@H](CO)[C@H]3c4ccccc4NC[C@H]32)cc1	C2C12 statin 157.2
CC(C)CC(COCc1ccc(Cl)cc1)N1CCN(C(=O)c2ccc(Cl)cc2Cl)CCC1=O (configuration not stated)	DENV2 CPE 100

Screens (PubChem)
